Molecules are shown by their SMILES.

This test has as its target T1, Gonadotropin-releasing hormone receptor (Rattus norvegicus, UniProt P30969).
T1 sequence (P30969 whole entry): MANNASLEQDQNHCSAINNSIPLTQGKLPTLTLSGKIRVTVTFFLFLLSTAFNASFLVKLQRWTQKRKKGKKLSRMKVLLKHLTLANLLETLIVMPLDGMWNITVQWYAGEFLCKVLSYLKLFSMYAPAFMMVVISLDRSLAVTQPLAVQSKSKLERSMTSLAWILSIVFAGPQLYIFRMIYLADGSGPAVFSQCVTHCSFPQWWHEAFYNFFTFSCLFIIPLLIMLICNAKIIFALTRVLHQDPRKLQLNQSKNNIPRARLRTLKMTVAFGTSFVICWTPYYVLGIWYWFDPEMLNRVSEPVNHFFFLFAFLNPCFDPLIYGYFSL
The test is described as follows: Inhibition of binding of radiolabeled histrelin to Gonadotropin-releasing hormone receptor (GnRHr) in rat pituitary gland membranes. It is filed as cell membranes, Membrane. In a few lines:
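Rat anterior pituitary membranes (male and female glands equal numbers), homogenized in 0.32 M sucrose/aprotinin, 4000g pellet, diluted 15-fold in 10 mM Hepes, 0.2% BSA, pH 7.6. Filtration onto PEI-treated glass filters, scintillation counting. IC50 in nM, duplicate, n = 1.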
The compound `CC(=O)Nc1ccc(C[C@H](NC(=O)[C@H](CO)NC(=O)[C@@H](Cc2cccnc2)NC(=O)[C@@H](NC(=O)c2cnccn2)NC(=O)[C@@H](Cc2ccc3ccccc3c2)NC(C)=O)C(=O)N[C@H](Cc2ccc(NC(C)=O)cc2)C(=O)N[C@@H](CC(C)C)C(=O)N[C@@H](CCCCNC(C)C)C(=O)N2CCC[C@H]2C(=O)N[C@H](C)C(N)=O)cc1` gave a 50% inhibitory concentration (IC50) of 2000 nM.

With `CC(=O)Nc1ccc(C[C@H](NC(=O)[C@H](CO)NC(=O)[C@@H](NC(=O)c2cccnc2)NC(=O)[C@@H](Cc2ccc(Cl)cc2)NC(=O)[C@@H](Cc2ccc3ccccc3c2)NC(C)=O)C(=O)N[C@H](Cc2ccc(NC(C)=O)cc2)C(=O)N[C@@H](CC(C)C)C(=O)N[C@@H](CCCCNC(C)C)C(=O)N2CCC[C@H]2C(=O)N[C@H](C)C(N)=O)cc1`, the IC50 turned out to be 0.63 nM. This IC50 is about 3200-fold lower than that of the compound before.

Regarding `CC(=O)Nc1ccc(C[C@H](NC(=O)[C@H](CO)NC(=O)[C@@H](Cc2cccnc2)NC(=O)[C@@H](Cc2ccc(Cl)cc2)NC(=O)[C@@H](Cc2ccc3ccccc3c2)NC(C)=O)C(=O)N[C@H](Cc2ccc(NC(C)=O)cc2)C(=O)N[C@H](C(=O)N[C@@H](CCCCNC(C)C)C(=O)N2CCC[C@H]2C(=O)N[C@H](C)C(N)=O)N(C)C(C)=O)cc1`, the half-inhibitory concentration (IC50) came out at 1.7 nM.

Consider `CC(=O)Nc1ccc(C[C@H](NC(=O)[C@H](CO)NC(=O)[C@@H](NC(=O)[C@@H](Cc2ccc(Cl)cc2)NC(=O)[C@@H](Cc2ccc3ccccc3c2)NC(C)=O)N(C)C(=O)c2cccnc2)C(=O)N[C@H](Cc2ccc(NC(C)=O)cc2)C(=O)N[C@@H](CC(C)C)C(=O)N[C@@H](CCCCNC(C)C)C(=O)N2CCC[C@H]2C(=O)N[C@H](C)C(N)=O)cc1` (single isomer, unassigned), for which the IC50 worked out at 36 nM.

`CC(=O)Nc1ccc(C[C@H](NC(=O)[C@H](CO)NC(=O)[C@@H](Cc2cccnc2)NC(=O)[C@@H](Cc2ccc(Cl)cc2)NC(=O)[C@@H](NC(C)=O)N(C)C(=O)c2ccc3ccccc3c2)C(=O)N[C@H](Cc2ccc(NC(C)=O)cc2)C(=O)N[C@@H](CC(C)C)C(=O)N[C@@H](CCCCNC(C)C)C(=O)N2CCC[C@H]2C(=O)N[C@H](C)C(N)=O)cc1` (single isomer, unassigned) gave an IC50 of 0.3 nM. This IC50 lies about 120-fold lower than the previous one.

Compound `CC(=O)Nc1ccc(C[C@H](NC(=O)[C@H](NC=O)NC(=O)[C@@H](Cc2cccnc2)NC(=O)[C@@H](Cc2ccc(Cl)cc2)NC(=O)[C@@H](Cc2ccc3ccccc3c2)NC(C)=O)C(=O)N[C@H](Cc2ccc(NC(C)=O)cc2)C(=O)N[C@@H](CC(C)C)C(=O)N[C@@H](CCCCNC(C)C)C(=O)N2CCC[C@H]2C(=O)N[C@H](C)C(N)=O)cc1` returned an IC50 of 0.84 nM.

Take `CC(=O)Nc1ccc(C[C@H](NC(=O)[C@H](NC(=O)CO)NC(=O)[C@@H](Cc2cccnc2)NC(=O)[C@@H](Cc2ccc(Cl)cc2)NC(=O)[C@@H](Cc2ccc3ccccc3c2)NC(C)=O)C(=O)N[C@H](Cc2ccc(NC(C)=O)cc2)C(=O)N[C@@H](CC(C)C)C(=O)N[C@@H](CCCCNC(C)C)C(=O)N2CCC[C@H]2C(=O)N[C@H](C)C(N)=O)cc1` (single isomer, unassigned): the IC50 came out at 0.3 nM.

`CC(=O)Nc1ccc(C[C@H](NC(=O)[C@H](CO)NC(=O)[C@@H](Cc2cccnc2)NC(=O)[C@@H](Cc2ccc(Cl)cc2)NC(=O)[C@@H](Cc2ccc3ccccc3c2)NC(C)=O)C(=O)N[C@H](Cc2ccc(NC(C)=O)cc2)C(=O)N[C@@H](CC(C)C)C(=O)N[C@@H](CCCCNC(C)C)C(=O)N2CCC[C@H]2C(=O)N[C@H](NC=O)C(N)=O)cc1` (single isomer, unassigned) displayed an IC50 of 0.59 nM.

For the compound `CC(=O)Nc1ccc(C[C@@H](NC(=O)[C@H](NC(=O)c2ccc(O)cc2)NC(=O)[C@H](CO)NC(=O)[C@@H](Cc2cccnc2)NC(=O)[C@@H](Cc2ccc(Cl)cc2)NC(=O)[C@@H](Cc2ccc3ccccc3c2)NC(C)=O)C(=O)N[C@@H](CC(C)C)C(=O)N[C@@H](CCCCNC(C)C)C(=O)N2CCC[C@H]2C(=O)N[C@H](C)C(N)=O)cc1`, the concentration for half-maximal inhibition (IC50) was 0.3 nM.

The values above are taken from ChEMBL document CHEMBL1130231, “Betidamino acid scan of the GnRH antagonist acyline” (J Med Chem, 1997).
